Source: article PMC6542277 (Journal of medicinal chemistry, 2018)
Values belong to the compound of their own block, whether it stands above or below them. Where a SMILES comes first, the peptide text is derived from it. Bridges are numbered along the chain shown (N, C = ends). Roman numbers before positions name the chains, in order. [ ]: non-standard residue; d: D form. The star is where a group is joined. X1 = CN1C(=CC=CC=CC2=[N+](CCCCCC(=O)*)c3ccc4ccccc4c3C2(C)C)C(C)(C)c2c1ccc1ccccc21; AEEEA = NCCOCCOCCOCC(=O)O

Columns and labels:
[1] = In vivo whole-body NIR fluorescence imaging; settings: mouse, in vivo, iv, 300 uM, 150 uL
[2] = Stability in PBS containing 0.1% BSA; format: physicochemical; settings: 0.01 mol/L PBS, pH 7.4, 37°C, HPLC at 0.5, 2, 6 and 12 hours
[3] = Enzymatic stability in mouse serum; format: in vitro ADME; settings: 30 μM in mouse serum, 37°C, at 2 hour; HPLC of supernatant after centrifugation
In short: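 Samples taken at 0.5, 1.0, 1.5 and 2 h of serum incubation at 37°C were centrifuged at 14,000 rpm. 20 μL of supernatant was analysed by HPLC.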

OE33 xenograft tumors [4] = assay: Biodistribution, ex vivo organ fluorescence; design: species or system mouse; settings: nude mice, 300 μM in 150 μL PBS, 2 hours
[5] = Acute toxicity on histology; format: in vivo, mouse; settings: nude mice after systemic injection of 300 μM, 150 μL PBS
SKBr3 cells = assay: Internalization, confocal images over time; format: cell-based, human
Hydrophilicity = format: physicochemical; settings: triethyleneglycol linker (E3); method not given
ErbB2 = ErbB2 (Homo sapiens, UniProt P04626); assay: siRNA knockdown of ErbB2, confocal binding; format: cell-based; settings: confocal microscopy; mean of 5 cells from 3 images; P=7.8×10^−3
[6] = tested on: Barrett's neoplasia (HGD and EAC); assay: Binding to human esophageal specimens ex vivo, confocal microscopy; settings: for AUC of ROC curve: human FFPE esophageal specimens ex vivo, HGD and EAC versus SQ and BE
In short: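 Archived FFPE human esophagus cut at 10 μm, deparaffinized, rehydrated, then given two-step acidic plus protease antigen retrieval. Sections were blocked with protein serum for 10 min, stained with 0.5 μM heterodimer for 10 min in the dark at RT, then anti-EGFR and anti-ErbB2 antibodies with secondaries. Mean intensity came from three 20×20 μm2 epithelial boxes, avoiding saturated regions. SQ/BE/HGD/EAC groups (n = 31, 8, 23, 12) compared by unpaired t test and one-way ANOVA.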

[7] = tested on: EGFR/ErbB2 signaling (p-EGFR, p-ErbB2, p-AKT, p-ERK) in SKBr3 cells; assay: Effect on cell signaling, Western blot; format: cell-based, human
OE33 xenograft tumors [8] = assay: In vivo whole-body NIR fluorescence imaging; settings: nude mice, OE33 xenograft, 300 μM in 150 μL PBS via tail vein, NIR fluorescence
OE33 cells [9] = assay: Apparent dissociation constant by flow cytometry; format: binding, human; settings: from kd on OE33 cells
In short: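 Labelled heterodimer serially diluted in PBS (0, 10, 25, 50, 100, 200 nM) and incubated with OE33 cells at 4°C for 1 h, then washed in cold PBS. Mean fluorescence was read by flow cytometry. kd = 1/ka came from a least-squares fit to I = (I0 + Imax·ka[X])/(I0 + ka[X]), where I0 is the no-peptide intensity and Imax the saturation intensity.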

EGFR = EGFR (Homo sapiens, UniProt P00533); assay: siRNA knockdown of EGFR, confocal binding; format: cell-based; settings: confocal microscopy; mean of 5 cells from 3 images; P=3.6×10^−4
[10] = tested on: OE33 human esophageal adenocarcinoma cells; assay: Confocal microscopy binding validation; format: cell-based
In short: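 OE33 cells, kept in RPMI 1640 with 10% FBS and penicillin/streptomycin at 37°C, 5% CO2, grown to ~70% confluence on coverslips. Cells were blocked with 2% BSA/PBS for 30 min, given Cy5.5-labelled peptides, washed 3×, fixed in ice-cold 4% PFA for 10 min and mounted with DAPI. Confocal intensities were quantified from 3 independent images.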

OE33 cells [11] = assay: Apparent association time constant by flow cytometry; format: binding, human; settings: 1 μM peptide, 4°C
In short: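 OE33 cells grown to ~80% confluence, detached with PBS-based dissociation buffer, then held with 1 μM labelled heterodimer at 4°C for periods of 0–60 min. Cells were centrifuged, washed in cold PBS and fixed in 4% PFA before flow cytometry. Median fluorescence was ratioed to peptide-free cells, and k was fitted to y(t) = Imax[1−exp(−kt)].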

[12] = human esophageal specimens ex vivo, confocal microscopy, 0.5 μM, 10 min, RT

Chain of EGFR (P00533 25-1210): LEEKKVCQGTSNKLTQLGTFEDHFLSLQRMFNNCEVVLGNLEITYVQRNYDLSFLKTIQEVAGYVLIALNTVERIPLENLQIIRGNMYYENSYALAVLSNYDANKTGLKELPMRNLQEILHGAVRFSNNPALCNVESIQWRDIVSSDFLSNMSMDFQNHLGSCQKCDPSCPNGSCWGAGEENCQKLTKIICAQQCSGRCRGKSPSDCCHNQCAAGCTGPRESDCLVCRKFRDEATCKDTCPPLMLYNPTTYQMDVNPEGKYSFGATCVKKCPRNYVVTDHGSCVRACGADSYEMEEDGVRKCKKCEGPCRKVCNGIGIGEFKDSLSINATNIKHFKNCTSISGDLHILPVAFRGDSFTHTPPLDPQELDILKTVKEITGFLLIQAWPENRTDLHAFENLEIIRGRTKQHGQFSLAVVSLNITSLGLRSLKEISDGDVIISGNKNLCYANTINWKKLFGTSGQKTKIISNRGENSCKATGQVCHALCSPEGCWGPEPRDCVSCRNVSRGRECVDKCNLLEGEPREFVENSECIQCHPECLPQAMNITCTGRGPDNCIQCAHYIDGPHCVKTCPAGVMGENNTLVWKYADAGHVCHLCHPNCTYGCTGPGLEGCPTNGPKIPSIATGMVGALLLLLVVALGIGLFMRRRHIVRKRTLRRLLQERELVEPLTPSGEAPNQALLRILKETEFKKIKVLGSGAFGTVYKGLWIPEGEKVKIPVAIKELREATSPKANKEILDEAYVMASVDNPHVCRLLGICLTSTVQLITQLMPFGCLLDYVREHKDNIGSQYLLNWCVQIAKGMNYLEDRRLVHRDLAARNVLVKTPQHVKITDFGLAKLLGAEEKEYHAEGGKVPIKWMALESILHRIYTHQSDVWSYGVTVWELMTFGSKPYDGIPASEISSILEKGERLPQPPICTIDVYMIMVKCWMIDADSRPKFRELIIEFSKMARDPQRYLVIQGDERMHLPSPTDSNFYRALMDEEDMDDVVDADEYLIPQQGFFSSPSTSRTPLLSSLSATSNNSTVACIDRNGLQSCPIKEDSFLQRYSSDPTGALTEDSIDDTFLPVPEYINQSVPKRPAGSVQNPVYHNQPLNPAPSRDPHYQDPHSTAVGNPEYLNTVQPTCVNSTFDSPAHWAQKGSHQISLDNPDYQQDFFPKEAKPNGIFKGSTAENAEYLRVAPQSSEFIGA
Chain of ErbB2 (P04626 23-1255): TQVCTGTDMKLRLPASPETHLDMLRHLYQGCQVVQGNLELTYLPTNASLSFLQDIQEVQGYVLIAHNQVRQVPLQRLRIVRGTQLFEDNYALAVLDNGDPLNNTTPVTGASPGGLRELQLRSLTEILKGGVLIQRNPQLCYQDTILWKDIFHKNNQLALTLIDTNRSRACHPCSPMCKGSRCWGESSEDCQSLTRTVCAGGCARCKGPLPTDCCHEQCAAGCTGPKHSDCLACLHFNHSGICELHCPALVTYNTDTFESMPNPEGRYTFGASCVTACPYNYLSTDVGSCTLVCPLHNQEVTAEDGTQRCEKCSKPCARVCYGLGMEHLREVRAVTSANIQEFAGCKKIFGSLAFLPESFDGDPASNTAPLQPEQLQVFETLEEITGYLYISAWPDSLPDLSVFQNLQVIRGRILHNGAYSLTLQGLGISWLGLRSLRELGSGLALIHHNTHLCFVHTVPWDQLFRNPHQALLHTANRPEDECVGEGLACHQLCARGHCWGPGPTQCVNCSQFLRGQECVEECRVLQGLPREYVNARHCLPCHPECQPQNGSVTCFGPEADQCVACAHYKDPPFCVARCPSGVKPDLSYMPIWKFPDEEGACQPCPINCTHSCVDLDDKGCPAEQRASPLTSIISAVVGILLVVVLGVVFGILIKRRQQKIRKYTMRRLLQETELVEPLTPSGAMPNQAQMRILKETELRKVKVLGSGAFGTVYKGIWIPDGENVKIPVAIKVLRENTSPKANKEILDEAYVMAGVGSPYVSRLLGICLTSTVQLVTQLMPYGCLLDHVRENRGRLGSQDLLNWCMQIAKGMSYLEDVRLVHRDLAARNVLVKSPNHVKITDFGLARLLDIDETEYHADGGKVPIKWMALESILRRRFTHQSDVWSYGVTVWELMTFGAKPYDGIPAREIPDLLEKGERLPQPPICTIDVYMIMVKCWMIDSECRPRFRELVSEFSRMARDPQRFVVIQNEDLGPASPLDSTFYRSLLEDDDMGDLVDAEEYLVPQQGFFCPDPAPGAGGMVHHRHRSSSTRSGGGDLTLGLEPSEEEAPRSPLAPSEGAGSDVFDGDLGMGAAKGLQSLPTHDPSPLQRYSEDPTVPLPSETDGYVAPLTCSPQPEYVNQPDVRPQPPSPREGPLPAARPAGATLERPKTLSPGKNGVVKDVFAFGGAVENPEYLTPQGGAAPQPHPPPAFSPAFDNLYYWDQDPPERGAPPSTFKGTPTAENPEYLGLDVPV

Compound: C[C@H](NC(=O)CNC(=O)CNC(=O)CN)C(=O)NCC(=O)NCC(=O)NCC(=O)NCCCC[C@H](NC(=O)CNC(=O)CNC(=O)CNC(=O)[C@H](C)NC(=O)CNC(=O)CNC(=O)CN)C(=O)N[C@@H](CCCCNC(=O)CCCCC[N+]1=C(C=CC=CC=C2N(C)c3ccc4ccccc4c3C2(C)C)C(C)(C)c2c1ccc1ccccc21)C(N)=O [(GGGAGGG)2KK-Cy5.5, reference compound] (I: H-GGGAGGGKK(X1)-NH2 / II: H-GGGAGGG; amide I:8-II:C)
- tissue to tissue ratio at 2 h [1]: 1.43 ± 0.28

Compound: CN1C(=CC=CC=CC2=[N+](CCCCCC(=O)NCCCC[C@H](NC(=O)[C@H](CCCCNC(=O)COCCOCCOCCNC(=O)[C@H](Cc3ccccc3)NC(=O)[C@H](CCCNC(=N)N)NC(=O)[C@@H]3CCCN3C(=O)[C@H](CC(N)=O)NC(=O)[C@@H]3CCCN3C(=O)[C@H](CO)NC(=O)[C@@H](N)CCCCN)NC(=O)COCCOCCOCCNC(=O)[C@H](CCC(=O)O)NC(=O)[C@H](CCCNC(=N)N)NC(=O)[C@@H]3CCCN3C(=O)[C@H](CCCCN)NC(=O)[C@H](Cc3c[nH]cn3)NC(=O)[C@H](CCCNC(=N)N)NC(=O)[C@@H](N)CCC(N)=O)C(N)=O)c3ccc4ccccc4c3C2(C)C)C(C)(C)c2c1ccc1ccccc21 [QRH*-KSP*-E3-Cy5.5] (I: H-QRHKPRE[AEEEA]KK(X1)-NH2 / II: H-KSPNPRF[AEEEA]; amide I:9-II:C; N-terminus and C-terminus assumed)
- degradation in PBS containing 0.1% BSA [2]: No noticeable degradation
- area of new formed peak (may arise from degradation) [3]: about 20%
- uptake in kidney (OE33 xenograft tumors [4]; supports renal clearance): High uptake
- uptake in tumor relative to muscle (OE33 xenograft tumors [4]; OE33 xenograft, n = 6): 3 fold
- acute toxicity on histology (H&E) [5]: no evidence of acute toxicity
- time at which internalization begins (SKBr3 cells): 8 min
- time at which internalization reaches near completion (SKBr3 cells): 40 min
- hydrophilicity (Hydrophilicity): good hydrophilicity
- fluorescence intensity, siCL (control) versus siErbB2 (knockdown) SKBr3 cells (ErbB2): significantly greater intensity
- AUC of ROC curve [6]: 0.95
- fluorescence intensity with SQ and BE [6, 12]: minimal fluorescence intensity
- fluorescence signal with HGD and EAC [6, 12]: increased signal
- downstream change in AKT (p-AKT) and ERK (p-ERK) ([7]; heterodimer at 1, 5 and 20 μM): no downstream change
- phosphorylation of EGFR (p-EGFR) or ErbB2 (p-ErbB2) ([7]; heterodimer at 1, 5 and 20 μM): no change
- tissue to tissue ratio at 2 h [1]: 2.39 ± 0.52
- time at which signal returns to baseline (systemic clearance) (OE33 xenograft tumors [8]): ~ 24 hours
- affinity compared with either monomer alone (OE33 cells [9]): 2 fold
- fluorescence intensity, siCL (control) versus siEGFR (knockdown) SKBr3 cells (EGFR): significantly greater intensity
- binding to surface of OE33 cells ([10]; 1 μM, 30 min, 4°C): strong binding
- fluorescence intensity compared with either monomer alone ([10]; binding to OE33 cells): 3 fold
- association time (printed in brackets after k) (OE33 cells [11]): 4.5 min

Compound: CS(=O)(=O)CCNCc1ccc(-c2ccc3ncnc(Nc4ccc(OCc5cccc(F)c5)c(Cl)c4)c3c2)o1 [lapatinib, reference compound]
- expression of p-ErbB2, p-AKT and p-ERK ([7]; lapatinib 100 nM): reduced expression

Compound: EGF: endogenous ligand for EGFR, positive control
- phosphorylation of AKT (p-AKT) and ERK (p-ERK), positive control ([7]; EGF 100 ng/mL): strong phosphorylation activity

- AUC of ROC curve [6]: 0.91
Compound: KSPNPRF [KSP*-Cy5.5]

- AUC of ROC curve [6]: 0.79
Compound: QRHKPRE [QRH*-Cy5.5]
